# Reference: ChEMBL document CHEMBL1147707, “Novel substituted naphthalen-1-yl-methanone derivatives as anti-hyperglycemic agents” (Bioorg Med Chem Lett, 2006)
# Experiments:
# Rattus norvegicus [1] = assay: Antihyperglycemic activity in sucrose-loaded Sprague-Dawley rat at 100 mg/kg; type: functional
# Method in brief: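 Male rats (169 ± 20 g) fasted 16 h; those with glucose 60–80 mg/dl, in groups of five to six, received compound orally as a 1.0% gum acacia suspension at 100 mg/kg, and controls got vehicle alone. Sucrose (10.0 g/kg, oral) followed 30 min later. Glucose was read at 30, 60, 90 and 120 min, and % fall was taken from AUC versus control (active if p < 0.05).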
# Glucagon receptor = Glucagon receptor (Homo sapiens, UniProt P47871); assay: Inhibition of [125I]glucagon binding to glucagon receptor
# Rattus norvegicus [2] = assay: Antihyperglycemic activity in sucrose charged streptozotocin-induced beta cell damaged diabetic Sprague-Dawley rat at 100 mg/kg; type: functional
# Method in brief: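 Overnight-fasted male rats got streptozotocin at 60 mg/kg i.p., freshly dissolved in 100 mM citrate buffer pH 4.5. Those with glucose 150–250 mg/dl at 48 h were grouped. Each rat was given sucrose at 2.5 g/kg after test-sample treatment. Glucose was measured at 30, 60, 90, 120, 180, 240 and 300 min and 24 h after dosing, with food withheld.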
# Chain of Glucagon receptor (P47871 whole entry): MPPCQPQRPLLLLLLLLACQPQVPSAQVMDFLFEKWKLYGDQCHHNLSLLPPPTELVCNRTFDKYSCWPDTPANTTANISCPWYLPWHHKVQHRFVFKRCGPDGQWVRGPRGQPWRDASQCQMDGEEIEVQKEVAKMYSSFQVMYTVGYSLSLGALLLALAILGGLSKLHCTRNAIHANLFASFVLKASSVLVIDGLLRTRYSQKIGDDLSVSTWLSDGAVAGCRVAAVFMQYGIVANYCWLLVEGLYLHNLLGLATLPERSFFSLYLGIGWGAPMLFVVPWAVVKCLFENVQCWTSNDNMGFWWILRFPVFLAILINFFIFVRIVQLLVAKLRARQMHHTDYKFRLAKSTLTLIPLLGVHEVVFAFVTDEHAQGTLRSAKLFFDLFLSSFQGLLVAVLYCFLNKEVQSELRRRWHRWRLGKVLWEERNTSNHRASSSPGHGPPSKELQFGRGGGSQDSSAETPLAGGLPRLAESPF
IC50 (Glucagon receptor),Structure (SMILES),Activity (Rattus norvegicus [1]),Activity (Rattus norvegicus [2])
55 µM,O=C(c1ccc(OCCN2CCCC2)cc1)c1cccc2ccccc12,17.2%,17%
,COc1ccc(NCCOc2ccc(C(=O)c3cccc4ccccc34)cc2)cc1,9.71%,9.2%
17 µM,O=C(c1ccc(OCCCN2CCCC2)cc1)c1cccc2ccccc12,28.8%,27%
,O=C(c1ccc(OCCNCc2ccccc2)cc1)c1cccc2ccccc12,14.9%,5.6%
,CN(C)C(=N)NC(=N)N [METFORMIN],12.9%,
,O=C(c1ccc(OCCNC2CCCCC2)cc1)c1cccc2ccccc12,7.16%,
,COc1ccc(Cl)cc1C(=O)NCCc1ccc(S(=O)(=O)NC(=O)NC2CCCCC2)cc1 [GLYBURIDE],33.7%,29%
,O=C(c1ccc(OCCN2CCCCC2)cc1)c1cccc2ccccc12,15.4%,11.3%
,O=C(c1ccc(OCCCN2CCCCC2)cc1)c1cccc2ccccc12,7.16%,6.8%
,O=C(c1ccc(OCCCNC2CCCCC2)cc1)c1cccc2ccccc12,11.16%,
,O=C(c1ccc(OCCCl)cc1)c1cccc2ccccc12,24%,
,CCN(CC)CCOc1ccc(C(=O)c2cccc3ccccc23)cc1,7.21%,
,O=C(c1ccc(OCCCNCc2ccccc2)cc1)c1cccc2ccccc12,8.06%,7.5%
,O=C(c1ccc(OCCCCl)cc1)c1cccc2ccccc12,22%,8.5%
,Cc1ccc(S(=O)(=O)NC(=O)NN2CC3CCCC3C2)cc1 (stereo not given) [GLICLAZIDE],40.4%,27.7%

Structure (SMILES),IC50 (Glucagon receptor),Activity (Rattus norvegicus [1]),Activity (Rattus norvegicus [2])
COc1ccc(NCCCOc2ccc(C(=O)c3cccc4ccccc34)cc2)cc1,35 µM,16.17%,12.6%
